High-throughput results deposited in PubChem BioAssay by several laboratories.
WT_yeast_gro_inh: growth inhibition of WT strain, primary screen, mitochondrial fusion inhibitor project, WT and mutant strains, chemical genetic; mitochondrial fusion phenotypic screen; inhibition, % at 10 µM; 190,000 tested, 2.1% active; AID 1362, 2008; in the data active = inhibition above about 58%; tested in S. cerevisiae
RAM_network_inh: inhibitors of the yeast RAM network, primary screen, dse1pr::URA3 reporter, 5-FOA selection; S. cerevisiae dse1pr::URA3 reporter, 5-FOA growth OD615, 2 d; analog-sensitive cbk1-as2 kinase mutant strain; inhibition, % at 50 µM; 190,000 tested, 1.8% active;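 active = inhibition above a set limit, 3 SD over mean compound inhibition, cut at about 8.4% in these data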;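 also: 0% = DMSO-only wells with no growth and 100% = 10 µM 1-NA-PP1 full growth; inhibition rescues growth on 5-FOA so higher OD means more RAM inhibition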
Lmaj_promast: Leishmania major promastigote growth inhibition, primary screen; Leishmania major promastigotes, resazurin fluorescence viability; inhibition, % at 10 µM; 200,000 tested, 9% active; in the data active = inhibition above about 50%;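 also: promastigotes grown with compound for 44 hours at 28 °C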
ABCG2_inh: ABCG2 efflux pump inhibitors, primary screen, multiplex with ABCB1, IgMXP3 cells, flow cytometry; Broad substrate specificity ATP-binding cassette transporter ABCG2 (Homo sapiens), Q9UNQ0; JC-1 efflux; inhibition, % at 6.6 µM; 190,000 tested, 0.1% active; AID 1325, 2008;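 active = inhibition above 80%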;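 also: 0% = DMSO and 100% = nicardipine control wells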
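Incubation: cells with compound and JC-1, 10 min at 25 °C, rotating, no wash / Test system: IgMXP3 (ABCG2) plus far-red-tagged CCRF-Adr (ABCB1) cells / Compound dosing: one concentration, 6.6 µM final / Also added: JC-1 fluorescent substrate / Evaluation: efflux inhibition in percent versus controls / Detection: flow cytometry, 530 nm JC-1 signal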
ABCB1_inh: ABCB1 efflux pump inhibitors, primary screen, cell-based, multiplex, flow cytometry, ABCG2 counter-screen; 190,000 tested, 0.067% active; ATP-dependent translocase ABCB1 (Homo sapiens), P08183; inhibition, % at 6.6 µM; CCRF-Adr cells, JC-1 efflux; in the data active = inhibition above about 40%;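 also: 0% = vehicle and 100% = reference inhibitor; higher value means more JC-1 retained so stronger ABCB1 efflux block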
ABCB1_confirm: ABCB1 efflux pump inhibitors, confirmation, cell-based, single point, ABCG2 counter-screen | shares compounds with ABCG2_inh | CCRF-Adr cells, JC-1 efflux, flow cytometry | inhibition, % at 6.6 µM | 270 tested, 7% active | AID 1451, 2008;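 active = inhibition of pump activity above 50%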;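 also: 0% = DMSO and 100% = nicardipine full pump inhibition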
ABCG2_confirm: ABCG2 efflux pump inhibitors, confirmation, single point, IgMXP3 cells, ABCB1 counter-screen paired; shares compounds with ABCG2_inh; JC-1 efflux, flow cytometry; inhibition, % at 6.6 µM; 270 tested, 6% active; AID 1453, 2008;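 active = inhibition above 50%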;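 also: 0% = DMSO wells and 100% = nicardipine pump inhibitor wells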
IgMXP3_autofluor: compound autofluorescence in ABCG2-expressing IgMXP3 cells, confirmation, artefact control for ABC transporter inhibitor project, cell-based, 488/530 nm, flow cytometry | shares compounds with ABCG2_inh | fluorescence at 6.6 µM | compound autofluorescence 488/530 nm; stronger effect = higher value | 270 tested, 30% active | AID 1480, 2009;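 active = fluorescence in ABCG2-expressing cells above the plate's control-well mean plus 3 SD, cut at about 15 in these data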;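 also: median cell fluorescence with compound minus that of DMSO-treated control cells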
CCRF_autofluor: compound autofluorescence in ABCB1-expressing CCRF-Adr cells, confirmation, artefact control for ABC transporter inhibitor project, cell-based, 488/530 nm, flow cytometry; 270 tested, 30% active; fluorescence at 6.6 µM; compound autofluorescence 488/530 nm; stronger effect = higher value; AID 1483, 2009; shares compounds with ABCG2_inh;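 active = fluorescence beyond the plate control mean plus 3 SD, with a fluorescence-to-maximum score over 2, cut at about 25 in these data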
Active calls of the source: *; nt = no result given; + = active, no number. Hits are enriched below; roughly 12% of the tested compounds scored in any of these assays.

SMILES WT_yeast_gro_inh RAM_network_inh Lmaj_promast ABCG2_inh ABCB1_inh ABCB1_confirm ABCG2_confirm IgMXP3_autofluor CCRF_autofluor
Cc1ccc(-c2csc3nc(SCC(=O)N(C)C)n(Cc4ccccc4)c(=O)c23)cc1 21.6 4.5 23.2 120.9* 27.9 18.2 20.1 -0.44 -0.99
Cc1ccc2nc(-c3ccccc3)cc(C(=O)N3CCc4ccccc4C3)c2c1 11.2 3.8 13.0 1.3 0.2 nt nt nt nt
CCn1nnnc1NCc1c(OC)ccc2ccccc12 7.2 0.3 -5.3 18.6 0.0 nt nt nt nt
COC(=O)Cc1ccc(NC(=S)NCc2ccccc2OC)cc1 11.3 0.4 -0.6 -2.5 -3.2 nt nt nt nt
Cc1cc(C)c(C#N)c(SCc2ccccc2[N+](=O)[O-])n1 -1.6 3.6 -1.2 100.6* 7.2 6.5 48.4 -1.09 -1.99
Cc1ccc(/C=C(\NC(=O)c2ccccc2)C(=O)NCCc2ccccn2)o1 -3.6 0.9 -5.1 -2.3 -0.4 nt nt nt nt
O=C1Nc2ccccc2Oc2cc([N+](=O)[O-])cc(Oc3ccccc3)c21 54.5 1.3 14.9 88.8* 37.5 2.8 17.1 19.8* 59*
CC(C)CCOc1cccc(OCC(=O)O)c1 -17.0 0.2 -3.4 107.5* 30.4 1.1 3.0 8.31 -0.84
N#Cc1cc(N2CCCCC2)c([N+](=O)[O-])cc1C#N -6.2 -0.4 -1.5 17.3 2.1 nt nt nt nt
CCn1c(=O)c(C(=O)Nc2ccsc2C(=O)OC)c(O)c2ccccc21 9.0 1.8 3.7 8.6 1.0 nt nt nt nt
Cc1cc(C)c(C#N)c(SCc2c(F)cccc2[N+](=O)[O-])n1 23.4 7.4 -0.7 92.1* 4.7 3.2 51.5* -2.04 -4.54
CCCN(Cc1ccccc1)C(=S)Nc1ccc(F)cc1 34.7 1.9 1.2 10.7 0.1 nt nt nt nt
CN(C)S(=O)(=O)c1ccc(NC=O)cc1 11.3 -0.1 -3.0 1.3 0.0 nt nt nt nt
O=C(NCc1ccccn1)c1cn(-c2ccccc2)nc1-c1ccc(Cl)cc1 16.0 -0.6 6.9 82.6* 2.6 -49.4 23.0 22.1* 149*
O=c1c2c(nc3nc(NCc4cccc(Cl)c4)[nH]n13)CCC2 -9.1 0.1 -4.8 3.8 1.2 nt nt nt nt
COc1ccc(-c2cc(C#N)nc(Oc3ccc(Cl)cc3)n2)cc1 7.5 5.0 -1.2 83.5* -0.1 11.4 9.9 34.8* 25.6*
CC(=O)N1CCN(C(=S)NCc2ccccc2)CC1 4.9 0.8 -2.9 0.5 0.3 nt nt nt nt
COc1ccc(-c2nn(-c3ccccc3)cc2/C=C/C(=O)N2CCN(c3ccccn3)CC2)cc1 24.9 -0.6 20.9 32.7 48.0* 33.3 21.7 18.1* 4.26
CCCCC(=O)NCCc1cc2c(OC)ccc(OC)c2[nH]c1=O 32.7 0.7 1.2 1.7 -0.1 nt nt nt nt
Cc1cc([N+](=O)[O-])ccc1NC(=O)Nc1ccccc1F 3.6 4.8 42.5 105.5* 1.8 1.4 40.4 -0.99 3.96
Cc1c(C#N)c(NC(=O)CCl)n(Cc2ccc(F)cc2)c1C -12.4 3.2 92.3* 12.1 45.2* 1.2 0.7 4.86 8.56
CCOC(=O)c1cc(C#N)c(N2CCCC2)nc1-c1ccccc1 -2.9 2.5 2.1 3.2 0.8 nt nt nt nt
COc1cc(CC(=O)OCC(=O)Nc2cc([N+](=O)[O-])ccc2Cl)cc(OC)c1OC -13.2 -1.0 -4.5 81.0* 3.2 2.8 41.4 21.1* -1.59
Cc1cc(/C=C(\C#N)C(=O)O)c(C)n1CC(C)C -16.2 0.5 -6.1 + + -2.0 -5.3 39.8* 4.41
